Compound activity: PubChem BioAssay, several laboratories
CRFBP-R2 agonist: agonists of CRF-BP/CRF-R2 complex, primary screen, cell-based, HEK293, calcium dye fluorescence, uHTS. CRF-binding protein / CRF receptor 2 complex (human). calcium dye fluorescence (FLIPR); percent of saturating CRF peptide response. activation, % at 13.2 µM. 0.46% of 350,000 active;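 active means activation of at least 50%, plus an integration ratio under a set limit after plate pattern correction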;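 further: plate controls were neutral control wells without compound for no effect and CRF at EC100 for full effect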
CRFBP-R2 block: antagonists of CRF-BP/CRF-R2 complex, primary screen, cell-based, HEK293, calcium dye fluorescence, uHTS; CRF-induced calcium fluorescence; inhibition, % at 11.8 µM; 0.59% of 350,000 active; AID 588475, 2011;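 active means inhibition of the ligand-induced calcium signal above about 50% at the single tested concentration, limit read from the data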
TAAR1 agonist: human TAAR1 agonists, primary screen, Fluo-8 calcium fluorescence, CHO RD-HGA16 cells; AID 624467, 2012; Trace amine-associated receptor 1 (Homo sapiens), Q96RJ0; activation, % at 3 µM; 0.99% of 360,000 active; vehicle wells 0%, saturating PEA agonist 100%;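 active means activation above the mean activation of all test compounds in the run plus 3 SD, cut at about 38% in these data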
Target sequence (Q96RJ0 whole entry, looked up): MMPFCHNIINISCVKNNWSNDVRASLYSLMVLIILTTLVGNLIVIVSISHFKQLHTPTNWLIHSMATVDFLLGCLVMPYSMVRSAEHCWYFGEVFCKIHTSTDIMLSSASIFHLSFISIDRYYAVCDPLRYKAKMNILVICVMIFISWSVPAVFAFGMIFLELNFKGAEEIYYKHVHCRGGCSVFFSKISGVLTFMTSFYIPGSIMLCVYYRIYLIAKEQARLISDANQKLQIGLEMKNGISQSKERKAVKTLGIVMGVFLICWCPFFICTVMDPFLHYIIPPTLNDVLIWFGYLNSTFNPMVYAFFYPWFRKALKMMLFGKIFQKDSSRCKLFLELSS
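Signal – calcium-sensitive Fluo-8 signal, excitation 470-495, emission 515-575 nm · System – RD-HGA16 (CHO) cells co-expressing Gα16 and hTAAR1 · Incubation – 17-24 h seeding, 75 min 37 °C dye, 30 min RT · Compound dosing – 3 µM single concentration · Repeats – no replicates (n 1)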
TAAR1 antag: human TAAR1 antagonists, primary screen, Fluo-8 calcium fluorescence, CHO RD-HGA16 cells; Trace amine-associated receptor 1 (Homo sapiens), Q96RJ0; antagonist; inhibition, % at 3 µM; 1.5% of 360,000 active;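 active means inhibition above a per-plate cutoff, the mean inhibition of test compounds on that plate plus 3 SD, cut at about 49% in these data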;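 further: 0% = DMSO plus EC80 beta-PEA response and 100% = DMSO alone without agonist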
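Test system: CHO RD-HGA16 cells bearing hTAAR1 | Reagent: β-PEA, EC80 | Compound dosing: 3 µM, single point | Schedule: Dye loading 75 min at 37 °C, then 30 min room temperature | Signal: Calcium fluorescence with Fluo-8 | Evaluation: Percent inhibition of PEA-evoked calcium signal, max/basal emission ratio | Control set: DMSO-only wells and EC80 β-PEA-stimulated wells | Repeats: Singlicate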
ANO1 activ: TMEM16A chloride channel activators or potentiators, primary screen, cell-based, HTS. HEK293 TMEM16A/YFP-H148Q/I152L, iodide quench fluorescence; active compounds read low. Anoctamin-1 (Mus musculus), Q8BHY3. B-score at 10 µM. 0.3% of 340,000 active;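 active means fluorescence-ratio B-score plate-corrected deviation score at least 3 library SD below zero, with starting fluorescence score within 5 deviations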;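 further: channel opened by trigger with iodide after compound preincubation; score built on the fluorescence ratio of max minus min over baseline; more negative score means more quench and so TMEM16A activation or potentiation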
TMEM16A inh: TMEM16A chloride channel inhibitors, primary screen, cell-based, HTS. HEK293 TMEM16A/YFP iodide influx fluorescence, ionomycin. normalized B-score (activity score, 25-100; higher = stronger inhibition) at 10 µM. 1.2% of 310,000 active. Anoctamin-1 (Mus musculus), Q8BHY3. AID 588511, 2011;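 active means ratio plate-corrected score three or more library SD toward inhibition, starting fluorescence score within five deviations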;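 further: score derived from kinetic fluorescence span divided by baseline fluorescence per well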
TAAR1 nonsel count: nonselective antagonists in TAAR1 counter-screen cells, counter-screen for hTAAR1 antagonist project, cell-based, fluorescence, calcium; inhibition, % at 3 µM; 77% of 2,400 active; counterscreen cell line, antagonist mode; shares compounds with TAAR1 antag; in the data active means inhibition above about 22%;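 further: CHO-Ga16 host cells stimulated with ATP at an EC80 level; 0% = agonist EC80 plus vehicle and 100% = vehicle without agonist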
TAAR1 ant conf: human TAAR1 antagonists, retest of hits, confirmation, cell-based, fluorescence. shares compounds with TAAR1 antag. TAAR1-expressing cells, fluorescence antagonist read-out. inhibition, % at 3 µM. 40% of 2,400 active; in the data active means inhibition above about 49%;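 further: CHO-Ga16 host cells challenged with agonist PEA near its EC80; 0% = agonist at EC80 plus vehicle and 100% = vehicle with no agonist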
Ga16 ag counter: calcium activation in Ga16-expressing cells, counter-screen for TAAR1 antagonist project, cell-based, fluorescence | shares compounds with TAAR1 antag | agonist counterscreen | activation, % at 3 µM | 18% of 2,400 active | AID 651953, 2012; in the data active means activation above about 12%;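 further: 0% = vehicle wells and 100% = saturating stimulus response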
TAAR1 ag counter: TAAR1 activation by candidate antagonists – cell-based, fluorescence, counter-screen for TAAR1 antagonist project | shares compounds with TAAR1 antag | hTAAR1 cell line, agonist mode | activation, % at 3 µM | 2% of 2,400 active; in the data active means activation above about 37%;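 further: CHO cells stably expressing TAAR1 with calcium dye readout; 0% = DMSO vehicle and 100% = full agonist response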
Active calls of the source: *; i = inactive; / = no result given. In the library only some 3.9% were active in any assay of this set; here they are far more common.

SMILES	CRFBP-R2 agonist	CRFBP-R2 block	TAAR1 agonist	TAAR1 antag	ANO1 activ	TMEM16A inh	TAAR1 nonsel count	TAAR1 ant conf	Ga16 ag counter	TAAR1 ag counter
CCc1ccc(C(=O)NNC(=O)[C@H](C)NC(=O)c2ccco2)cc1	2	8	-1	-19	i	/	/	/	/	/
COc1ccc(CN(Cc2ccccn2)C(=O)CN2C(=O)C(C)Oc3ccccc32)cc1 (stereo unspecified)	-5	16	15	52*	i	i	29*	49*	11	12
NCC(O)CN1CCN(Cc2ccccc2)CC1 (stereo unspecified)	4	-12	3	1	i	i	/	/	/	/
OCCNc1nc(Nc2cc(Cl)ccc2OC2CCCC2)nc(N2CCCC2)n1	0	-4	14	49*	i	i	22*	27	4	6
CCC(=O)N1CCCC1(C)C(=O)Nc1ccc2scnc2c1 (stereo unspecified)	/	/	2	-15	/	/	/	/	/	/
COc1ccc(N(CC(=O)N2CCOCC2)S(C)(=O)=O)cc1Cl	-1	-2	-1	5	i	i	/	/	/	/
CC(C)Oc1ccccc1-c1cc(C(=O)N/N=C/c2cccnc2)c2ccccc2n1	-1	-15	9	50*	i	i	21	30	6	5
O=C(CN1CCCCC1)Nc1nc(-c2ccccc2)cs1	-1	-7	10	12	i	i	/	/	/	/
COc1ccc(/C=N\NC(=O)c2ccccc2)cc1COc1ccc(F)cc1	-2	5	1	31	i	i	/	/	/	/
NC(=S)NN=Cc1cc(-c2cccc(N)c2)ccn1	1	3	0	1	/	/	/	/	/	/
Cc1nn(C)cc1CN(C)C(=O)c1cc(-c2ccccc2)nc2ccc(Br)cc12	-1	-11	17	65*	i	i	37*	54*	8	8
CCN(CC)S(=O)(=O)c1ccc(-c2nnc(SCC(C)=O)o2)cc1	0	13	4	12	i	i	/	/	/	/
CN(C)S(=O)(=O)c1cccc(C(=O)OCC(=O)c2ccc3c(c2)NC(=O)CO3)c1	0	-22	34	66*	i	i	28*	47	13*	12
COc1ccccc1NC(=O)c1ccc(NC(=O)COC(=O)C2(C)CC2(Cl)Cl)cc1 (stereo unspecified)	0	-9	13	63*	i	i	29*	61*	11	8
COc1ccccc1NC(=O)Nc1nc(CC(=O)Nc2ccc(F)cc2)cs1	1	-4	21	52*	i	i	22*	36	9	14
CCN(C[C@H]1N[C@@](CC)(C(=O)OC)[C@H]2C(=O)N(C)C(=O)[C@@H]12)S(=O)(=O)c1ccc(OC)cc1	1	10	1	-14	i	/	/	/	/	/
CCOC(=O)C1CCN(C(=O)CCC(=O)NCCc2ccc(Cl)cc2)CC1	-2	-8	5	-2	i	i	/	/	/	/
CCS(=O)(=O)N1Cc2ccccc2CC1C(=O)Nc1nnc(SCc2ccc(F)cc2)s1 (stereo unspecified)	0	-23	30	62*	i	i	32*	43	9	9
COc1ccc(CCNC(=O)C(=O)NCC2CCCN2S(=O)(=O)c2cc(C)ccc2C)cc1 (stereo unspecified)	1	-6	17	73*	i	i	28*	53*	11	13
CC(C)(C)c1ccc(C(=O)OCCNC(=O)c2c(Cl)nc3ccccn23)cc1	1	-3	26	73*	i	i	29*	48	10	15
O=C1c2ccccc2C(=O)N1CCC#Cc1ccc2cc(CCCO)oc(=O)c2c1	0	-6	19	69*	i	/	61*	75*	24*	36
COc1ccc(-n2nc(C(=O)NCC(=O)N3CCC(C)CC3)c3ccccc3c2=O)cc1Cl	2	-10	3	49*	i	i	17	35	5	1
CCOc1ccc(N2C(=O)C(Cl)=C(Nc3ccccc3O)C2=O)cc1	15	-63	15	57*	i	i	28*	39	12*	7
Cc1ccccc1CN1CCN(C(=O)c2cc(-c3ccncc3)nc3ccccc23)CC1	-2	-13	12	71*	i	i	35*	46	9	9
CC1CC(CC(=O)NC(=S)Nc2ccccc2Cl)C(=O)O1 (stereo unspecified)	1	16	3	-2	i	i	/	/	/	/
Oc1ccc(-c2csc(NCc3ccco3)n2)cc1	-1	20	-2	104*	i	i	-3	-2	0	-4
CC(=O)Nc1cccc(NC(=O)Cc2nc(-c3ccccc3)sc2-c2ccc(C)cc2)c1	0	12	-1	3	i	i	/	/	/	/
COc1ccc(Cl)cc1NS(=O)(=O)c1c(C)[nH]c(C)c1C(=O)N1CCCCC1	1	-3	5	-11	i	i	/	/	/	/
COc1ccc(CC(=O)Nc2nc(-c3cc(OC)ccc3OC)cs2)cc1	0	22	12	55*	i	i	22*	34	7	2
Cc1cccc(N2CCN(C(=O)c3cc(S(=O)(=O)N(C)C)ccc3N3CCCC3)CC2)c1C	2	-10	2	-6	i	i	/	/	/	/
